Test results taken from ChEMBL document CHEMBL1157639, “Identification of inhibitors of drug-resistant Candida albicans strains from a library of bicyclic peptidomimetic compounds” (2010).

Assays:
Assay type in all cases: functional, Vagina
[1] = system: Candida albicans; assay: Antifungal activity against pharmacoresistant Candida albicans AIDS68 infected in Wistar rat estrogen-dependent fungal vaginitis model assessed as fungal burden at 10 ug administered intravaginally 48 hrs after fungal infection measured on day 7 after infection
In short: (§1)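 Oophorectomized female Wistar rats (80-100 g) got 0.5 mg estradiol benzoate s.c. Six days later they were inoculated intravaginally with >10⁷ YPD-grown yeast cells (28 °C, washed, hemocytometer-counted) in 0.1 mL saline. Treatment was given intravaginally at 1, 24 and 48 h post-challenge. Burden was counted by culturing 100 μL vaginal fluid on Sabouraud-chloramphenicol (50 μg/mL) agar, as CFU/mL ×1000, through day 28.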

[2] = system: Candida albicans; assay: Antifungal activity against pharmacoresistant Candida albicans AIDS68 infected in Wistar rat estrogen-dependent fungal vaginitis model assessed as fungal burden at 10 ug administered intravaginally 48 hrs after fungal infection measured on day 5 after infection; in short: as §1
[3] = system: Candida albicans; assay: Antifungal activity against pharmacoresistant Candida albicans AIDS68 infected in Wistar rat estrogen-dependent fungal vaginitis model assessed as fungal burden at 10 ug administered intravaginally 24 hrs after fungal infection measured on day 2 after infection; in short: as §1
[4] = system: Candida albicans; assay: Antifungal activity against pharmacoresistant Candida albicans AIDS68 infected in Wistar rat estrogen-dependent fungal vaginitis model assessed as fungal burden at 10 ug administered intravaginally 1 hr after fungal infection measured on day 1 after infection; in short: as §1
[5] = system: Candida albicans; assay: Antifungal activity against pharmacoresistant Candida albicans AIDS68 infected in Wistar rat estrogen-dependent fungal vaginitis model assessed as fungal burden at 10 ug administered intravaginally 1 hr after fungal infection measured within 1 day of infection; in short: as §1
[6] = system: Candida albicans; assay: Antifungal activity against Candida albicans SA40 infected in Wistar rat estrogen-dependent fungal vaginitis model assessed as fungal burden at 10 ug administered intravaginally 48 hrs after fungal infection measured on day 28 after infection; in short: as §1
[7] = system: Candida albicans; assay: Antifungal activity against Candida albicans SA40 infected in Wistar rat estrogen-dependent fungal vaginitis model assessed as fungal burden at 10 ug administered intravaginally 48 hrs after fungal infection measured on day 21 after infection; in short: as §1
[8] = system: Candida albicans; assay: Antifungal activity against Candida albicans SA40 infected in Wistar rat estrogen-dependent fungal vaginitis model assessed as fungal burden at 10 ug administered intravaginally 48 hrs after fungal infection measured on day 14 after infection; in short: as §1
[9] = system: Candida albicans; assay: Antifungal activity against Candida albicans SA40 infected in Wistar rat estrogen-dependent fungal vaginitis model assessed as fungal burden at 10 ug administered intravaginally 48 hrs after fungal infection measured on day 7 after infection; in short: as §1
[10] = system: Candida albicans; assay: Antifungal activity against Candida albicans SA40 infected in Wistar rat estrogen-dependent fungal vaginitis model assessed as fungal burden at 10 ug administered intravaginally 48 hrs after fungal infection measured on day 5 after infection; in short: as §1
[11] = system: Candida albicans; assay: Antifungal activity against Candida albicans SA40 infected in Wistar rat estrogen-dependent fungal vaginitis model assessed as fungal burden at 10 ug administered intravaginally 24 hrs after fungal infection measured on day 2 after infection; in short: as §1
[12] = system: Candida albicans; assay: Antifungal activity against Candida albicans SA40 infected in Wistar rat estrogen-dependent fungal vaginitis model assessed as fungal burden at 10 ug administered intravaginally 1 hr after fungal infection measured on day 1 after infection; in short: as §1
[13] = system: Candida albicans; assay: Antifungal activity against Candida albicans SA40 infected in Wistar rat estrogen-dependent fungal vaginitis model assessed as fungal burden at 10 ug administered intravaginally 1 hr after fungal infection measured within 1 day of infection; in short: as §1
[14] = system: Candida albicans; assay: Antifungal activity against pharmacoresistant Candida albicans AIDS68 infected in Wistar rat estrogen-dependent fungal vaginitis model assessed as fungal burden at 10 ug administered intravaginally 48 hrs after fungal infection measured on day 14 after infection; in short: as §1
[15] = system: Candida albicans; assay: Antifungal activity against pharmacoresistant Candida albicans AIDS68 infected in Wistar rat estrogen-dependent fungal vaginitis model assessed as fungal burden at 10 ug administered intravaginally 48 hrs after fungal infection measured on day 21 after infection; in short: as §1
[16] = system: Candida albicans; assay: Antifungal activity against pharmacoresistant Candida albicans AIDS68 infected in Wistar rat estrogen-dependent fungal vaginitis model assessed as fungal burden at 10 ug administered intravaginally 48 hrs after fungal infection measured on day 28 after infection; in short: as §1

Structure (SMILES): OC(Cn1cncn1)(Cn1cncn1)c1ccc(F)cc1F [FLUCONAZOLE]
- Activity [1]: 44 ×10³ CFU/ml
- Activity [2]: 61 ×10³ CFU/ml
- Activity [3]: 93 ×10³ CFU/ml
- Activity [4]: 100 ×10³ CFU/ml
- Activity [5]: >100 ×10³ CFU/ml
- Activity [6]: 0 ×10³ CFU/ml
- Activity [7]: 1.25 ×10³ CFU/ml
- Activity [8]: 5 ×10³ CFU/ml
- Activity [9]: 11.7 ×10³ CFU/ml
- Activity [10]: 25.7 ×10³ CFU/ml
- Activity [11]: 49.7 ×10³ CFU/ml
- Activity [12]: 53.5 ×10³ CFU/ml
- Activity [13]: 100 ×10³ CFU/ml
- Activity [14]: 18.7 ×10³ CFU/ml
- Activity [15]: 11.7 ×10³ CFU/ml
- Activity [16]: 0 ×10³ CFU/ml
